APP 5'UTR act = activators of APP 5'UTR luciferase reporter, primary screen, SH-SY5Y cells; actives 1% (n = 190,000); AID 1276, 2008; activation, % at 2 µM; SH-SY5Y APP 5'UTR luciferase reporter, luminescence; zero percent = DMSO vehicle wells;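 active means activation above a set limit, based on mean plus 3 SD of controls, cut at about 140% in these data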
C8 TRAIL sens = viability loss with TRAIL in NB7+C8 cells, primary screen, TRAIL sensitizer project, cell-based, ATPlite luminescence | inhibition (viability loss, TRAIL sensitization), % at 10 µM | actives 1% (n = 360,000);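 active means compounds causing at least 50% loss of cell viability in the single-dose screen, relative to plate controls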
NF-kB expr up = activators of NF-kB expression in neurons, primary screen, cell-based, HTS; human neuronal cells, NF-kB reporter expression; stronger effect = higher value; fold change at 12.5 µM; actives 1.6% (n = 190,000); AID 1239, 2008; in the data active means fold change above about 3.3
FLuc stim CS = FLuc activators, initial screening, artefact control for FLuc-dependent activation tests, biochemical, ATPlite luminescence; ATPlite luciferase biochemical, 10 min; 0 = ATP-free wells, 1 = DMSO control; activation factor at 10 µM; 200,000 tested, under 10 active; AID 1027, 2008;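 active means luciferase activation factor, scaled between plate controls, of at least 2 with compound at 10 µM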
Target sequence (P08659 whole entry, looked up): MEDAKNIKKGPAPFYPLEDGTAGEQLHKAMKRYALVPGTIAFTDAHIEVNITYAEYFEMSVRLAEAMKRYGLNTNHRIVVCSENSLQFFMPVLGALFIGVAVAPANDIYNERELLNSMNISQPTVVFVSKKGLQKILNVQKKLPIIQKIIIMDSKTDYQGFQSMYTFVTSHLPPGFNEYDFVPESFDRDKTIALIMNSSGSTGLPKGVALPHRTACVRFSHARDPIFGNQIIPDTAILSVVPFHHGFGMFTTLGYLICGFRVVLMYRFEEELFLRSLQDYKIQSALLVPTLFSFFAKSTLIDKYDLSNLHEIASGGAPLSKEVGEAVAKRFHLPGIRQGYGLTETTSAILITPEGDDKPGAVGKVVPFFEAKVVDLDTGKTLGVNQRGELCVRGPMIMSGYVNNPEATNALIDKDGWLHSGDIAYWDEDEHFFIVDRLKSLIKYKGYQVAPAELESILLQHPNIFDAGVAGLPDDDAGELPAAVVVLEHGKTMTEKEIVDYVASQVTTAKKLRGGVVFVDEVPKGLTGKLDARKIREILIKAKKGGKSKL
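assay system = Luciferase/luciferin detection reagent, cell-free biochemical luciferase assay | also added = ATP substrate | times = 10 min post-reagent at room temperature | measured by = luminescence from luciferase reaction | measure = luciferase activation, seen as luminescence increase over controls | benchmarks = low control with PBS replacing ATP, high control enzyme plus ATP without compound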
PPC-1+TRAIL kill = compounds killing PPC-1 cancer cells with TRAIL present, primary screen, TRAIL potentiator project, ATPLite luminescence, uHTS | cell killing (% activity), % at 4 µM or 5 µM | actives 0.41% (n = 220,000) | PPC-1 cells + TRAIL, ATPLite viability luminescence | AID 1443, 2008;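 active means cell killing above 50% in the first pass at 4 µM, then a duplicate retest at 5 µM averaging 50% or more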;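 further: plate controls were cells with TRAIL plus DMSO for no effect and medium-only wells lacking cells for full effect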
FLuc inh counter = firefly luciferase enzyme inhibitors, primary screen, artefact control for luciferase-based inhibitor screens, biochemical, luminescence, ATPLite. 10 min. actives 1.5% (n = 200,000). inhibition, % at 10 µM. AID 1006, 2008. Luciferin 4-monooxygenase (Photinus pyralis), P08659;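 active means inhibition above about 50% when tested at 10 µM, limit read from the data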
Active calls of the source: *; / = no result shown. Compounds with a hit are over-represented: about 2.2% of the library has one in this group of screens.

SMILES | APP 5'UTR act | C8 TRAIL sens | NF-kB expr up | FLuc stim CS | PPC-1+TRAIL kill | FLuc inh counter
Cc1ccc(S(=O)(=O)N2CCCC2CNC(=O)C(=O)NC2CCCC2)cc1 (stereo unspecified) | / | 15 | / | / | / | /
CCCOC(=O)c1ccc(-c2ccc(C=O)o2)cc1 | 105 | 9 | 4.8* | 0.9 | 50* | 10
O=C(O)/C=C/C(=O)Nc1ccccc1-c1ccccc1NC(=O)/C=C/C(=O)O | / | -7 | 0.98 | 1 | 0 | -3
CNC(=O)c1ccsc1NC(=O)c1ccc2c(c1)CCCC2 | 63 | 40 | 0.94 | 0.3 | 40 | 74*
Cc1ccc(S(=O)(=O)N(C)C)cc1NC(=S)Nc1ccc2[nH]c(=O)[nH]c2c1 | -14 | -3 | 0.97 | 1.1 | 8 | -7
COc1cccc(N2CCN(C(=O)c3ccc(CSc4nc5ccncc5[nH]4)cc3)CC2)c1 | -21 | 11 | 0.81 | 0.9 | 0 | 6
O=C(Nc1ccccc1)c1cc(C2CCCN(C(=O)C3CC3)C2)on1 (stereo unspecified) | / | 51* | / | / | / | /
O=C(Nc1ccc(Oc2ccccc2)cc1)c1csc([C@H]2C[C@H](O)[C@@H](CO)O2)n1 | / | 18 | / | / | / | /
COc1ccccc1-c1nnc(NC(=O)C(C)Sc2nncn2C)s1 (stereo unspecified) | -11 | 6 | 1.1 | 0.7 | 1 | 32
O=S(=O)(c1ccc(=S)[nH]c1)N1CCCC1 | / | 3 | / | / | / | /
Cc1ccn2cc(-c3ccc(NS(=O)(=O)c4ccccc4)cc3)nc2c1 | 7 | -30 | 1.2 | 1 | 9 | -4
CCSc1ncc(/C=N/Nc2ccc(Cl)cc2)n1C | 70 | -6 | 5.7* | 0.9 | 18 | 13
C=CCN1C(=O)C(CC(=O)NCC)SC1=Nc1ccccc1OC (stereo unspecified) | / | -6 | / | / | / | /
CC(C)NC(=O)C1(C)CCCN1Cc1ccccc1C#N (stereo unspecified) | / | -4 | / | / | / | /
COc1ccc(C(=O)NCN2CCN(c3ccccc3)CC2)cc1OC | / | 15 | / | / | / | /
CC1CCc2sc(-c3n[nH]c(=S)o3)cc2C1 (stereo unspecified) | 48 | 17 | 1.2 | 0.4 | 32 | 57*
O=C(COc1ccc2ccccc2c1Br)Nc1ncn[nH]1 | 19 | 62* | 1.2 | 0.8 | -10 | 21
CC(C)(C)C(=O)Nc1ccc(-c2nc3ccccc3c(=O)o2)cc1 | 12 | 59* | 0.27 | 0 | 41 | 96*
S=c1[nH]nc(Nc2ccc(Cl)cc2)s1 | / | 2 | / | / | -2 | /
CC(C)(C)c1ccc(OCC(=O)Nc2cccc(S(=O)(=O)NC3=NCCCCC3)c2)cc1 | / | 6 | / | / | / | /
O=c1c2[nH]c3ccccc3c2ncn1C1CCCCC1 | 40 | 69* | 1.8 | 0.7 | 16 | 32
O=C(CCl)N(c1ccccc1)c1c[nH]c2ccccc12 | -32 | 98* | 0.41 | 1.1 | 11 | -9
CC1CCN(S(=O)(=O)c2ccc3c(c2)C(=NO)c2cc(S(=O)(=O)N4CCC(C)CC4)ccc2-3)CC1 | -4 | 95* | 1.1 | 1 | 97* | -2
CC1CCc2cc(F)ccc2N1C(=O)CCl (stereo unspecified) | 4 | 94* | 1.1 | 1.1 | 18 | -7
COc1cc(/C=N/NC(=O)c2nnn(-c3nonc3N)c2C)ccc1OCc1ccc(Cl)cc1 | / | 56* | / | / | / | /
SMILES | APP 5'UTR act | C8 TRAIL sens | NF-kB expr up | FLuc stim CS | PPC-1+TRAIL kill | FLuc inh counter
Cn1ncc2c(O/N=C(\N)c3ccc(C(C)(C)C)cc3)ncnc21 | / | 92* | / | / | 19 | /
O=C(N/N=C1\CCc2ccccc21)c1ccccc1Cl | 102 | 10 | 2.9 | 0.7 | 22 | 26
Cc1ccc([C@H]2C[C@H](O)[C@@H](n3cc(C4CC4)nn3)CN2C(=O)c2cccs2)cc1 | / | 8 | / | / | / | /
CC(C)(CNC(=O)c1cccs1)CNC(=O)c1cccs1 | 18 | -6 | 0.85 | 1 | -2 | -2
CCc1ccc(C(=O)NC2CCCCC2)s1 | 124 | 21 | 4.7* | 0.7 | 20 | 34
CCOC(=O)C1CCCN(C(=O)c2cc(F)cc(F)c2)CC1 (stereo unspecified) | / | -21 | / | / | / | /
C(=NNc1ccc2ccccc2n1)c1ccccn1 | / | 87* | / | / | / | /
CCC(C)c1ccc(NC(=O)c2cccs2)cc1 (stereo unspecified) | 150* | 60* | 11* | 0.3 | 25 | 75*
Cc1noc(C)c1S(=O)(=O)Nc1ccc2c(c1)CC(=O)N([C@H](C)CO)C[C@H](C)[C@H](CN(C)S(=O)(=O)c1ccc(F)cc1)O2 | / | -20 | / | / | / | /
COc1ccc(/C=C2/CCC(CN3CCOCC3)C2=O)cc1 (stereo unspecified) | / | 80* | / | / | / | /
Nc1nc(-c2cccnc2)nc2sc3c(c12)CCCC3 | 93 | 60* | 5.6* | 0.2 | 49 | 85*
OC[C@@H]1CN(Cc2ccc3c(c2)OCO3)C[C@H](n2cnc3c(N4CCCC4)ncnc32)O1 | / | 3 | / | / | / | /
O=C(COc1ncnc2ccccc12)c1ccc2c(c1)OCCO2 | 171* | 21 | 3.8* | 0.6 | 20 | 45
c1ccc(Nc2nc(-c3cccs3)cs2)nc1 | 181* | 30 | 9.6* | 0.3 | 13 | 68*
COC(=O)c1cc(C(=O)OCC(=O)Nc2ccc(N3CCOCC3)cc2)cc([N+](=O)[O-])c1 | / | -6 | / | / | / | /
CC1(C2(O)CCCCC2)NCCc2ccccc21 (stereo unspecified) | / | 4 | / | / | / | /
COc1ccc(OC)c(NC(=O)c2ccc3c(c2)C(=O)N(CC2CCCO2)C3=O)c1 (stereo unspecified) | / | 3 | / | / | / | /
O/N=C/c1ccc(OCc2ccccc2)c(Cl)c1 | 117 | 20 | 5.4* | 0.6 | 16 | 39
COc1cccc(CNC(=O)Cc2ccc(NC(=O)C3=C(C)OCCS3)cc2)c1 | / | 56* | / | / | / | /
COc1ccc(NC(=O)Nc2c(C)n(C)n(-c3ccccc3)c2=O)c(OC)c1 | / | 0 | / | / | / | /
CC(C)c1nnc(NC(=O)c2ccc3ccccc3c2)s1 | / | 10 | / | / | / | /
O=[N+]([O-])c1cccn2cc(-c3ccc(Br)cc3)nc12 | 63 | 16 | / | 0.9 | 7 | 5
COc1ccc(-c2ccc(SCC(=O)Nc3cccc(C(C)=O)c3)nn2)cc1OC | 43 | 26 | 1.1 | 0.4 | 25 | 61*
CCc1nc2sc3c(c2c(=O)o1)CCCC3 | 6 | -6 | 0.93 | 1 | -15 | 1
O=C(Nc1cccc([N+](=O)[O-])c1)c1ccc2ccccc2c1O | / | 54* | / | / | 28 | /
COc1ccc(NC(=O)CSc2nnc(-c3cccs3)n2N)c(OC)c1 | / | 14 | / | / | / | /
CCN(CC)S(=O)(=O)c1cccc(C(=O)OCC(=O)c2ccc3c(c2)OCCO3)c1 | 6 | -3 | 1.1 | 0.1 | 14 | 87*
Cc1oc(-c2nc3ccccc3n2C)cc1C(=O)c1ccccc1 | 190* | 80* | 2.6 | 0.1 | 19 | 90*

Screening results deposited in PubChem BioAssay by several laboratories.
